Results on 15 compounds are retold here after ChEMBL document CHEMBL4393716, “5-Chlorobenzofuran-2-carboxamides: From allosteric CB1 modulators to potential apoptotic antitumor agents” (Eur J Med Chem, 2019).

The subject of data set [1] is MCF7. The experiment in a line: Antiproliferative activity against human MCF7 cells assessed as growth inhibition incubated for 48 hrs by MTT assay. The class given is functional. Conditions: MCF7, 48 h. The procedure, abridged: (§1)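 MTT viability assay run on four human cancer lines: A549 (lung), MCF-7 (breast), Panc-1 (pancreatic) and HT29 (colon). GI50 derived per cell line from the MTT readout, following a previously reported protocol.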

For the next data set, the system named is A549. The experiment in a line: Antiproliferative activity against human A549 cells assessed as growth inhibition incubated for 48 hrs by MTT assay. Format: functional. Conditions: A549, 48 h. The procedure, abridged:
as §1

Data set [2] is described as follows: Cytotoxicity against human MCF10A cells assessed as reduction in cell viability at 50 uM incubated for 4 days by MTT assay. The class given is cell-based, MCF-10A. The method in brief: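 Non-tumorigenic human mammary epithelial MCF-10A cells were exposed to compounds for 4 days. Viability was read by MTT reduction and expressed as percent viable cells.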
Data set [3] concerns MCF7. The experiment in a line: Induction of apoptosis in human MCF7 cells assessed as activation of caspase-3 level incubated for 24 hrs by enzyme assay relative to control. Format: functional. The procedure, abridged:
(§2)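 MCF-7 breast cells (ATCC) were grown in RPMI 1640 with 10% FBS at 37 °C, then treated with compounds. Active caspase-3, -8 or -9 protein was quantified (pg/mL) and expressed as fold over untreated control cells.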

The next data set relates to PANC-1. The experiment in a line: Antiproliferative activity against human PANC1 cells assessed as growth inhibition incubated for 48 hrs by MTT assay. Conditions: PANC-1, 48 h. Format: functional. The method in brief:
as §1

A further data set relates to HT-29. The experiment in a line: Antiproliferative activity against human HT-29 cells assessed as growth inhibition incubated for 48 hrs by MTT assay. The class given is functional. Conditions: HT-29, 48 h. The method in brief: as §1
The test system of data set [4] is MCF7. The experiment in a line: Induction of apoptosis in human MCF7 cells assessed as increase in Bax level incubated for 24 hrs by RT-PCR relative to control. Format: functional.
Data set [5] concerns MCF7. The experiment in a line: Induction of apoptosis in human MCF7 cells assessed as activation of caspase-9 level incubated for 24 hrs by enzyme assay relative to control. Format: functional. The method in brief: as §2
The test system of data set [6] is MCF7. The experiment in a line: Induction of apoptosis in human MCF7 cells assessed as activation of cytochrome C level incubated for 24 hrs by enzyme assay relative to control. Format: functional. The method in brief:
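MCF-7 cells (ATCC) were cultured in RPMI 1640 plus 10% fetal bovine serum at 37 °C and stimulated with compounds. Cytochrome C level was measured and reported as fold over untreated control.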

The subject of data set [7] is MCF7. The experiment in a line: Induction of apoptosis in human MCF7 cells assessed as decrease in Bcl2 level incubated for 24 hrs by RT-PCR relative to control. The class given is functional.
Data set [8] concerns MCF7. The experiment in a line: Induction of apoptosis in human MCF7 cells assessed as activation of caspase-8 level incubated for 24 hrs by enzyme assay relative to control. The class given is functional. The procedure, abridged: as §2
The test system of data set [9] is MCF7. The experiment in a line: Cell cycle arrest in human MCF7 cells assessed as accumulation in G0/G1 phase incubated for 24 hrs by annexin-V FITC and propidium iodide staining based flow cytometry analysis (reference value: 53.71 %). Format: functional.
Data set [10] has as its system MCF7. The experiment in a line: Cell cycle arrest in human MCF7 cells assessed as accumulation in pre G phase incubated for 24 hrs by annexin-V FITC and propidium iodide staining based flow cytometry analysis (reference value: 1.93 %). Format: functional.
Data set [11] relates to MCF7. The experiment in a line: Cell cycle arrest in human MCF7 cells assessed as accumulation in S phase incubated for 24 hrs by annexin-V FITC and propidium iodide staining based flow cytometry analysis (reference value: 37.42 %). The class given is functional.
Data set [12] has as its system MCF7. The experiment in a line: Induction of apoptosis in human MCF7 cells assessed as late apoptotic cells at 0 to 8 umol/L incubated for 24 hrs by annexin-V FITC and propidium iodide staining based flow cytometry analysis (reference value: 0.37%). The class given is functional. The procedure, abridged: (§3)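 MCF-7 cells were stained with annexin-V-FITC and propidium iodide and analysed by flow cytometry. Cells were classed as early apoptotic, late apoptotic or necrotic.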

In data set [13] the test system is MCF7. The experiment in a line: Cell cycle arrest in human MCF7 cells assessed as accumulation in G2/M phase incubated for 24 hrs by annexin-V FITC and propidium iodide staining based flow cytometry analysis (reference value: 8.87 %). Format: functional.
Data set [14] deals with MCF7. The experiment in a line: Induction of apoptosis in human MCF7 cells assessed as necrotic cells at 0 to 8 umol/L incubated for 24 hrs by annexin-V FITC and propidium iodide staining based flow cytometry analysis (reference value: 0.68 %). Format: functional. The procedure, abridged: as §3
The test system of data set [15] is MCF7. The experiment in a line: Induction of apoptosis in human MCF7 cells assessed as early apoptotic cells at 0 to 8 umol/L incubated for 24 hrs by annexin-V FITC and propidium iodide staining based flow cytometry analysis (reference value: 0.88 %). Format: functional. The method in brief: as §3

Turning to `CCc1c(C(=O)NCCc2ccc(N3CCCCC3)cc2)oc2ccc(Cl)cc12`, the GI50 worked out at 3.6 µM in the data set on MCF7 [1], 4.5 µM in the data set on A549, 4.6 µM in the data set with PANC-1 and 4.8 µM with HT-29. The viability at 96 h, 50 µM in data set [2] worked out at 82%. The “fold change (FC)” value with MCF7 [3] was found to be 5.71.
Turning to `CCc1c(C(=O)NCCc2ccc(N(C)C)cc2)oc2ccc(Cl)cc12`, the GI50 with MCF7 [1] came out at 4.7 µM; in the data set on A549, 4.8 µM; with PANC-1 it was 5.5 µM; in the data set with HT-29, 6.5 µM. Also, the viability at 96 h, 50 µM in data set [2] worked out at 85%. Moreover, the “fold change (FC)” value with MCF7 [3] is 3.87.
Consider `CCc1c(C(=O)N2CCC(Cc3ccccc3)CC2)oc2ccc(Cl)cc12`, for which the GI50 in the data set with MCF7 [1] stood at 26.5 µM; with A549, 27.9 µM; in the data set on PANC-1 it was 33.7 µM; in the data set with HT-29, 27.8 µM. Further, the viability at 96 h, 50 µM in [2] was 90%.
`CCc1c(C(=O)NCCc2ccccc2)oc2ccc(Cl)cc12`: the GI50 in the data set on MCF7 [1] was determined as 7.5 µM; in the data set with A549, 6 µM; with PANC-1, 8.3 µM; in the data set on HT-29, 7.7 µM. Moreover, in data set [2], the viability at 96 h, 50 µM amounted to 89%.
Regarding `Cc1c(C(=O)NCCc2ccc(N3CCOCC3)cc2)oc2ccc(Cl)cc12`, the “fold change (FC)” value is listed as 19.7 in the data set on MCF7 [4]; 13.58 in the data set with MCF7 [5]; 5.9 in the data set on MCF7 [3]; 11.26 in the data set on MCF7 [6]; 2.56 in the data set with MCF7 [7]; 5.23 in the data set on MCF7 [8]. For the same compound, the GI50 in the data set on MCF7 [1] was determined as 3.1 µM; in the data set on A549, 3.5 µM; in the data set on PANC-1, 3.3 µM; in the data set on HT-29, 3.9 µM. In addition, the viability at 96 h, 50 µM in [2] turned out to be 84%.
As for `Cc1c(C(=O)NCCc2ccc(N3CCCC3)cc2)oc2ccc(Cl)cc12`, the GI50 was determined as 4.9 µM in the data set on MCF7 [1], 5.2 µM in the data set with A549, 4.8 µM in the data set on PANC-1 and 4.9 µM in the data set on HT-29. The viability at 96 h, 50 µM in [2] was determined as 89%.
Turning to `CCc1c(C(=O)NCCc2ccc(N3CCCC3)cc2)oc2ccc(Cl)cc12`, the GI50 turned out to be 4.4 µM in the data set with MCF7 [1], 4.9 µM in the data set with A549, 5.6 µM in the data set on PANC-1 and 5.4 µM in the data set with HT-29. Further, the viability at 96 h, 50 µM in data set [2] is 89%. Moreover, in the data set with MCF7 [3], the “fold change (FC)” value is 5.17.
For `Cc1c(C(=O)N2CCC(Cc3ccccc3)CC2)oc2ccc(Cl)cc12`, the 50% growth inhibitory concentration (GI50) amounted to 16.4 µM in the data set with MCF7 [1], 15.4 µM with A549, 18.6 µM with PANC-1 and 16.9 µM in the data set with HT-29. Further, the viability at 96 h, 50 µM in data set [2] was determined as 96%.
With `Cc1c(C(=O)NCCc2ccc(N(C)C)cc2)oc2ccc(Cl)cc12`, the GI50 in the data set on MCF7 [1] was 6.8 µM; in the data set on A549 it was 6.9 µM; in the data set with PANC-1, 6.6 µM; with HT-29, 6.9 µM. In data set [2], the viability at 96 h, 50 µM was determined as 90%.
On to `Cc1c(C(=O)NCCc2ccccc2)oc2ccc(Cl)cc12`, for which the GI50 with MCF7 [1] was 12.9 µM; in the data set on A549, 11.4 µM; in the data set with PANC-1, 12.5 µM; in the data set with HT-29, 12.2 µM. Also, the viability at 96 h, 50 µM in data set [2] is 87%.
The like results for `CCc1c(C(=O)N2CCN(c3ccccc3)CC2)oc2ccc(Cl)cc12` were, in that order, 13.6 µM, 14.7 µM, 13.8 µM, 13.8 µM and 82%.
For `Cc1c(C(=O)N2CCN(c3ccccc3)CC2)oc2ccc(Cl)cc12`, in that order: 35.4 µM, 29.5 µM, 36 µM, 34.7 µM and 92%.
As to `CCc1c(C(=O)NCCc2ccc(N3CCOCC3)cc2)oc2ccc(Cl)cc12`, the Activity with MCF7 [9] came to 24.53%; in the data set with MCF7 [10], 34.29%; with MCF7 [11] it was 31.49%; in the data set on MCF7 [12] it was 23.08%; in the data set on MCF7 [13] it was 43.96%; with MCF7 [14], 2.29%. Further, in the data set with MCF7 [15], the Activity amounted to 8.92%. In addition, the “fold change (FC)” value was 34.46 with MCF7 [4]; 15.98 in the data set on MCF7 [5]; 8.1 with MCF7 [3]; 16.83 with MCF7 [6]; 5.77 in the data set on MCF7 [7]; 9.64 with MCF7 [8]. For the same compound, the GI50 in the data set with MCF7 [1] was found to be 0.7 µM; in the data set on A549, 1.8 µM; in the data set on PANC-1, 1.3 µM; in the data set with HT-29, 1.6 µM. In data set [2], the viability at 96 h, 50 µM is 91%.
As to `Cc1c(C(=O)NCCc2ccc(N3CCCCC3)cc2)oc2ccc(Cl)cc12`, the GI50 in the data set on MCF7 [1] was found to be 4.9 µM; in the data set with A549, 4.4 µM; in the data set with PANC-1, 4.1 µM; with HT-29, 4.9 µM. Also, in data set [2], the viability at 96 h, 50 µM was 79%. The “fold change (FC)” value in the data set with MCF7 [3] stood at 4.83.
For the compound `COc1cccc2c1C(=O)c1c(O)c3c(c(O)c1C2=O)C[C@@](O)(C(=O)CO)C[C@@H]3O[C@H]1C[C@H](N)[C@H](O)[C@H](C)O1` [DOXORUBICIN], the Activity in the data set with MCF7 [10] worked out at 22.17%. For the same compound, the “fold change (FC)” value in the data set with MCF7 [4] is 33.42; with MCF7 [5], 17.4; in the data set on MCF7 [3] it was 7.66; in the data set on MCF7 [6], 13.13; in the data set on MCF7 [7] it was 5.1; in the data set with MCF7 [8] it was 10.07. The GI50 with MCF7 [1] was 0.9 µM; in the data set on A549, 1.21 µM; in the data set with PANC-1, 1.41 µM; with HT-29, 1.01 µM.
